These results are taken from ChEMBL document CHEMBL4130436, “Meroterpenoids from a Medicinal Fungus Antrodia cinnamomea” (2017).

One test deals with A549. Nature of the test: Growth inhibition of human A549 cells after 48 hrs by SRB assay. Type of test: functional. The note with it: A549, 48 h. In short, it runs like this:
(§1)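 Cells (from ATCC) grown in RPMI-1640 with 10% FBS and penicillin/streptomycin/amphotericin B, 37 °C, 5% CO2. Seeded overnight, then exposed to various compound concentrations for 48 h. A time-zero plate fixed with 10% TCA at dosing. After treatment, cells fixed with 10% TCA, stained with 0.4% SRB in 1% acetic acid, lysed in 10 mM Trizma base, A515 read. GI50 = concentration giving 50% reduction of the control protein increase.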
On the technique in general: In SRB staining, fixed cells bind dye roughly in proportion to their protein.

Another test relates to PC-3. Nature of the test: Growth inhibition of human PC3 cells after 48 hrs by SRB assay. Type of test: functional. The note with it: PC-3, 48 h. In short, it runs like this:
as §1

For `COC1=C(OC)[C@H](OC(C)=O)[C@H](C/C=C(\C)CC/C=C(\C)C[C@H](O)C=C(C)C)[C@@H](C)C1=O`, the figures for the GI50 in the test with A549 and with PC-3 were 20.7 µM and > 30 µM, respectively.
Turning to `O=c1[nH]cc(F)c(=O)[nH]1` [FLUOROURACIL], the GI50 in the test on A549 amounted to 4.2 µM; with PC-3 it was 11.7 µM.
Turning to `COC1=C(OC)[C@H](O)[C@H](C/C=C(\C)CC/C=C(\C)C[C@@H]2C[C@@H](C)C(=O)O2)[C@@H](C)C1=O`, the concentration for 50% growth inhibition (GI50) was 14.1 µM with A549 and > 30 µM in the test with PC-3.
As to `COC1=C[C@H](O)[C@H](C/C=C(\C)CC/C=C(\C)CCC=C(C)C)[C@@H](C)C1=O`, the GI50 was 16.4 µM in the test with A549 and > 30 µM in the test on PC-3.
`COC1=C(OC)[C@H](O)[C@H](C/C=C(\C)CC/C=C(\C)C/C=C/C(C)(C)O)[C@@H](C)C1=O`: the 50% growth inhibitory concentration (GI50) was 23.8 µM in the test with A549 and > 30 µM with PC-3.
For `COC1=CC(=O)C(C/C=C(\C)CC/C=C(\C)CCC=C(C)C)=C(C)C1=O`, the GI50 in the test with A549 and in the test on PC-3 was > 30 µM in each case.
Turning to `COC1=C(OC)[C@H](O)[C@H](C/C=C(\C)CC/C=C(\C)C[C@H](O)/C=C(\C)CO)[C@@H](C)C1=O`, the GI50 in the test on A549 is 12 µM; in the test on PC-3, > 30 µM.
For `COC1=C[C@H](O)[C@H](C/C=C(\C)CC/C=C(\C)C[C@H](O)/C=C(\C)CO)[C@@H](C)C1=O`, the GI50 with A549 and with PC-3 was > 30 µM throughout.
Turning to `COc1cc2c(c(C)c1O)C=C[C@](C)(CC/C=C(\C)CCC=C(C)C)O2`, the GI50 with A549 and in the test with PC-3 was > 30 µM throughout.
Regarding `COC1=C(OC)[C@H](OC(C)=O)[C@H](C/C=C(\C)CC/C=C(\C)C[C@@H]2C[C@@H](C)C(=O)O2)[C@@H](C)C1=O`, the results for the GI50 in the test with A549 and with PC-3 were 11.3 µM and > 30 µM, respectively.
Regarding `COC1=C(OC)C(=O)C(C/C=C(\C)CC/C=C(\C)CCC=C(C)C)=C(C)C1=O`, the concentration for 50% growth inhibition (GI50) in the test on A549 and in the test with PC-3 was > 30 µM in each case.
Take `COC1=C(OC)[C@H](OC(C)=O)[C@H](C/C=C(\C)CC/C=C(\C)C[C@H](O)/C=C(\C)C(=O)O)[C@@H](C)C1=O`: the concentration for 50% growth inhibition (GI50) in the test on A549 and in the test on PC-3 was > 30 µM in each case.
For `COC1=C(OC)[C@H](O)[C@H](C/C=C(\C)CC/C=C(\C)C[C@H](O)C=C(C)C)[C@@H](C)C1=O`, the concentration for 50% growth inhibition (GI50) was 9.6 µM with A549 and > 30 µM in the test with PC-3.
As for `COC1=C(OC)[C@H](O)[C@H](C/C=C(\C)CC/C=C(\C)CCC=C(C)C)[C@@H](C)C1=O` [ANTROQUINONOL], the concentration for 50% growth inhibition (GI50) worked out at 5.7 µM in the test with A549 and 13.5 µM with PC-3.
Consider `COC1=C(OC)C(=O)C(C/C=C(\C)CC/C=C(\C)C[C@H](O)C=C(C)C)=C(C)C1=O`, for which the 50% growth inhibitory concentration (GI50) in the test with A549 and in the test with PC-3 was > 30 µM throughout.
Consider `COC1=C[C@H](O)[C@H](C/C=C(\C)CC/C=C(\C)C[C@@H]2C[C@@H](C)C(=O)O2)[C@@H](C)C1=O`, for which the GI50 with A549 and in the test on PC-3 was > 30 µM throughout.
For `COC1=C(OC)[C@H](O)[C@H](C/C=C(\C)CC/C=C(\C)CCCC(C)CO)[C@@H](C)C1=O` (stereo not given in full), the concentration for 50% growth inhibition (GI50) in the test with A549 was 7.1 µM; with PC-3, > 30 µM.
For the compound `COC1=C(OC)[C@H](OC(C)=O)[C@H](C/C=C(\C)CC/C=C(\C)C[C@H](O)/C=C(\C)CO)[C@@H](C)C1=O`, the concentration for 50% growth inhibition (GI50) in the test on A549 is 29 µM; with PC-3, > 30 µM.
As to `COC1=C(O)[C@H](O)[C@H](C/C=C(\C)CC/C=C(\C)C[C@H](O)/C=C(\C)CO)[C@@H](C)C1=O`, the concentration for 50% growth inhibition (GI50) in the test on A549 and in the test on PC-3 was > 30 µM each time.
On to `COC1=C(OC)[C@H](O)[C@H](C/C=C(\C)CC/C=C(\C)CC/C=C(\C)CO)[C@@H](C)C1=O`, for which the 50% growth inhibitory concentration (GI50) was 8.2 µM in the test on A549 and > 30 µM with PC-3.

One may read the GI50 as the concentration that inhibits growth by half. A low value points to greater sensitivity of the cells.
